# NCF1 inh: blocks human p47phox regulatory protein of NADPH oxidases. p47phox/p22phox peptide binding, fluorescence polarization, 2 h. inhibition, % at 24.7 µM. actives 0.53% (n = 220,000);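 active means inhibition above about 30%, limit read from the data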;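 further: 0% = p47phox with labelled peptide and 100% = labelled peptide alone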
# Target sequence (P14598 whole entry, looked up): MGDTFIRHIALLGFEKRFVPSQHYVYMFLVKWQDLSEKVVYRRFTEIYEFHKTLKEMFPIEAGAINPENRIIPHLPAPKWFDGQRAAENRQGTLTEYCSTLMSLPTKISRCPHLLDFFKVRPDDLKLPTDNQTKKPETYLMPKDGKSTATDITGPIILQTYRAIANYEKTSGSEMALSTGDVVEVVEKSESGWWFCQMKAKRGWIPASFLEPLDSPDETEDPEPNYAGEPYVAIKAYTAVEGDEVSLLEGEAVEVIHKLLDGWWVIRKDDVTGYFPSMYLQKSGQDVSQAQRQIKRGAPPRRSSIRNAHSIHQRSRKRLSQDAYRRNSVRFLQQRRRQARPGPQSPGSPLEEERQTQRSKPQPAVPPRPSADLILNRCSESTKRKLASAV
# KCC2 mod: modulates chloride dependent transport by human KCC2. Q9H2X9. KCC2 cells, thallium flux FluoZin-2 fluorescence. B-score of Tl+ flux slope (higher = more flux/activation; lower = inhibition) at 10 µM. actives 2.2% (n = 190,000). AID 1456;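 active means thallium flux slope and its plate-corrected score both differing from the plate sample mean at a set confidence after two filtering rounds, in either direction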;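 further: slope of fluorescence scaled to starting intensity during 10 to 20 s after thallium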
# RBBP9 inhibitor: human RBBP9 hydrolase inhibition; actives 0.2% (n = 220,000); recombinant RBBP9, FP-Rh probe fluorescence polarization; inhibition, % at 7.94 µM; O75884;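 active means inhibition above the campaign mean of all tested compounds plus 3 SD, cut at about 14% in these data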;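 further: plate controls were DMSO wells with RBBP9 for no effect and wells lacking RBBP9 protein for full effect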
# Target sequence (O75884 whole entry, looked up): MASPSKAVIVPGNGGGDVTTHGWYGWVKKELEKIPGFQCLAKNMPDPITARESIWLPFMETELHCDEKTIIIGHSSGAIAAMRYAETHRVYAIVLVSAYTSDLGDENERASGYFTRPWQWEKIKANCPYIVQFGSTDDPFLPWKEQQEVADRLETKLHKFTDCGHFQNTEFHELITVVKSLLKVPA
#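 System: RBBP9 protein | Quantity: 2.5 µM RBBP9 dispensing solution, before mixing | Reagent: FP-Rh probe, 375 nM dispensing solution | Timing: Enzyme-compound preincubation 30 min, then probe labeling 45 min, 25 °C | Measured by: Fluorescence polarization | Read-out: % inhibition | Replication: One well per compound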
# ROMK mod: modulates human ROMK potassium channel activity; P48048; Tet-inducible ROMK, thallium flux fluorescence; actives lie on both sides; B-score at 10 µM; actives 2% (n = 130,000); AID 1918;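 active means signal ratio slope over the read window, or its plate-corrected B-score, at least 3 SD from the plate mean, either direction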;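 further: B-score of the F/F0 ratio slope over 7 to 12 s after thallium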
# 14-3-3 Bad inh: disrupts binding of bovine 14-3-3 zeta to phospho-Bad peptide; inhibition, % at 21.7 µM; TR-FRET 14-3-3zeta/Dy647-pBad peptide displacement, 1 h; P63103; actives 0.71% (n = 220,000);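 active means inhibition above about 70%, limit read from the data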;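 further: 0% = full 14-3-3 plus peptide FRET controls and 100% = background without 14-3-3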
# WT yeast gro inh: growth inhibition of WT yeast, mitochondrial fusion screen; mitochondrial fusion phenotypic screen, WT strain; inhibition, % at 10 µM; actives 2.1% (n = 190,000); AID 1362; in the data active means inhibition above about 58%; tested in S. cerevisiae
# KCC2 secondary: confirmation of human KCC2 transport modulators | shares compounds with KCC2 mod | HEK293-KCC2, thallium flux, FluoZin2 fluorescence; stronger effect = higher value | normalised thallium flux (F/F0 slope) at 10 µM | actives 15% (n = 3,700) | AID 1713;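 active means thallium flux slope above the same plate's solvent-only control mean plus 3 SD; inconclusive means the two replicate wells disagree; inactive means no significant difference from solvent-only control wells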
# KCC2 bumet counter: bumetanide-insensitive thallium flux in KCC2 cells with ouabain, counter-screen; shares compounds with KCC2 mod; HEK293-KCC2 + bumetanide/ouabain, thallium flux FluoZin2; stronger effect = higher value; normalized thallium flux at 10 µM; actives 49% (n = 3,700); AID 1714;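 active means thallium entry rate above the same plate's blocked-transporter control wells by more than 3 SD; inconclusive means the two repeat wells disagree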;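 further: raw slope of fluorescence over initial fluorescence between 10 and 20 s after thallium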
# KCC2 secondary2: confirmation of human KCC2 transport modulators; HEK293-KCC2, thallium flux FluoZin2 fluorescence; actives lie on both sides; F/F0 rise rate, 10–20 s post-thallium; AID 1715; actives 23% (n = 3,700); normalized thallium flux at 10 µM; shares compounds with KCC2 mod;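 active means thallium flux slope more than 3 SD above or below the plate's solvent-only control mean, mostly below; inconclusive means the two repeat wells disagreed; inactive means no significant shift from solvent-only controls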;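 further: raw slope with 0.1% DMSO as baseline and bumetanide as block control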
# HEK counter1: acts in parental HEK cells, KCC2 counter-screen | shares compounds with KCC2 mod | thallium flux rate (normalised fluorescence) at 10 µM | AID 1716 | actives 46% (n = 3,700) | HEK293 parental cells, thallium flux FluoZin2, ouabain; baseline-ratio fluorescence slope, 10–20 s after thallium;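 active means thallium flux rate significantly above the same plate's solvent-only control wells, beyond their mean plus 3 SD; inconclusive means the two replicate wells gave conflicting results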
# KCC2 retest ouab: KCC2 (human) modulation, ouabain retest. shares compounds with KCC2 mod. HEK293-KCC2, thallium flux FluoZin2 fluorescence; bidirectional: low = inhibitor, high = activator. raw Tl+ flux slope (below DMSO = inhibition, above = activation) at 10 µM. actives 48% (n = 3,700). AID 1717;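 active means thallium flux slope beyond 3 SD from same-plate DMSO control mean in most replicates, usually higher, sometimes lower; inconclusive means repeat tests gave conflicting results; inactive means no significant difference from controls in most replicates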;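 further: slope of initial-normalized fluorescence between seconds 10 and 20 after thallium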
# HEK counter2: counter-screen for KCC2 modulators: effect in parental HEK293 cells. shares compounds with KCC2 mod. thallium flux FluoZin-2 fluorescence slope. thallium flux slope at 10 µM. actives 33% (n = 3,700). AID 1718;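 active means thallium flux slope above the same plate's solvent-control mean plus 3 SD in both duplicate wells; inconclusive means duplicate wells that disagreed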;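 further: run without ouabain in cells lacking the KCC2 cotransporter; slope of fluorescence scaled to its starting value between 10 and 20 s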
# Numbers without * were called inactive; ? = inconclusive; · = not tested or not shown. An excerpt weighted towards active compounds, which were near 5.8% of everything screened.
SMILES,NCF1 inh,KCC2 mod,RBBP9 inhibitor,ROMK mod,14-3-3 Bad inh,WT yeast gro inh,KCC2 secondary,KCC2 bumet counter,KCC2 secondary2,HEK counter1,KCC2 retest ouab,HEK counter2
O=C(Oc1cc(=O)n2ccccc2n1)c1ccccc1,-10,-4.3*,-5,-2.1,3,-14,0.012*,0.0074,0.028,0.0056*,0.021,0.0095
COc1ccc(CCn2c(-c3ccc(OC)cc3)nc3c(c(=O)c4ccccc4n3C)c2=O)cc1,-9,0.059,4,0.058,6,·,·,·,·,·,·,·
Cc1ccc(C(C[N+](=O)[O-])c2c(C)[nH]n(-c3ccccc3)c2=O)cc1 (stereo unspecified),-12,0.65,-4,-2.3,-3,32,·,·,·,·,·,·
CC(C)n1c(-c2ccc(N(C)C)cc2)nc2ccccc21,-8,-3.3*,-5,·,-6,20,0.0071,0.0049,0.028,?,0.017,0.0095
O=C(CSc1nc2ccccc2[nH]1)N1CCN(c2ccc(F)cc2)CC1,-15,·,-4,0.44,2,7,·,·,·,·,·,·
COc1ccc(N/C=C/c2nc(SC)nnc2C)cc1,-16,-3*,0,-2.3,-7,9,0.0068,0.0022*,0.024*,0.004*,0.012*,0.0077*
Cc1onc(-c2ccccc2Cl)c1C(=O)Nc1nnc(C(C)C)s1,-14,1.7,1,·,7,11,·,·,·,·,·,·
Cc1[nH]c(=S)c(C#N)c(C)c1Cc1ccccc1,-11,·,-3,0.34,-5,·,·,·,·,·,·,·
CN(C)S(=O)(=O)c1cccc(NC(=S)NN=C(Cc2ccccc2)Cc2ccccc2)c1,-8,5.9*,-7,·,-27,2,0.0069,0.0099*,0.034,0.014*,0.023,0.016*
O=C(CSc1nc2[nH]ncc2c(=O)[nH]1)Nc1ccccc1,·,-1.5,11,-0.57,2,7,·,·,·,·,·,·
CC1Cc2ccccc2N1C(=O)CCn1c(=O)sc2ccccc21 (stereo unspecified),-11,-1.7*,·,·,-1,13,0.0041*,0.0033*,0.021*,?,0.013*,?
CN1C(C(=O)NCc2cccc(Br)c2)CC2Cn3c(nc4cc(Cl)c(Cl)cc43)C21 (stereo unspecified),-9,-3.4*,·,·,-8,·,0.0085,0.0061,0.033,0.0074,0.018,0.01
O=C(N/N=C/c1ccccc1OCC(=O)N1CCCC1)C(=O)Nc1ccccc1F,-7,0.007,-9,·,-5,6,·,·,·,·,·,·
N#Cc1cc2c(nc1SCC(O)CS(=O)(=O)Cc1ccccc1)CCCC2 (stereo unspecified),-8,-2.9*,-7,-1.1,6,5,?,0.0053,0.032,0.0072,?,0.01
COc1ccc(C(=O)Nc2cccc(/C=C(\CCC(=O)O)c3nc4ccccc4s3)c2)cc1,-35,-3.8*,-10,·,-1,·,0.005,?,0.024*,0.0068,0.013*,?
COc1nc(OCCNC(C)=O)nc(N(C)C)n1,-8,-0.031,-4,·,7,31,0.0087,0.0061,0.03,0.0064,0.021,0.0093
Cc1cc(NC(=O)COC(=O)C(Nc2ccc(C(F)(F)F)cc2Cl)C(C)C)no1 (stereo unspecified),-5,-7.2*,-7,·,3,79*,0.0077,0.0036,0.034,0.007,0.02,0.0088

# High-throughput results (PubChem BioAssay)
